Source: ChEMBL document CHEMBL4622992, “New Polyaminoisoprenyl Antibiotics Enhancers against Two Multidrug-Resistant Gram-Negative Bacteria from Enterobacter and Salmonella Species” (J Med Chem, 2020)
Converted amounts (≈) assume the structure as drawn. The source made the active and inactive calls. No cut-off for these calls is given here. Where a SMILES comes first, the peptide text is derived from it. Bridges are numbered along the chain shown (N, C = ends). [ ]: non-standard residue; d: D form. The star is where a group is joined. X1 = CC[C@H](C)CCCCC(=O)*; βNA = c1ccc2cc(N*)ccc2c1; Dab = NCC[C@H](N)C(=O)O

Experiments:
[1] = Toxicity in CHO cells assessed as reduction in cell viability incubated for 24 hrs by WST1 assay; type: cell-based; details: Chinese hamster (Cricetulus griseus)
How it was run: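 CHO-K1 cells in McCoy's 5A with 10% FCS, exposed in triplicate to 30–1200 μM compound for 24 h at 37°C. After PBS washes, 30 min in medium with 10% WST-1; absorbance at 450 nm. IC50 is the concentration giving 50% loss of viable cells.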

Klebsiella aerogenes [2] = experiment: Potentiation of chloramphenicol-induced antibacterial activity against Enterobacter aerogenes Ea289 assessed as ratio of the chloramphenicol alone MIC to […] in presence of MIC/4 level of compound incubated for 18 hrs; type: functional
How it was run: (§1)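 Broth microdilution in MH broth, 10^5 CFU inoculum, two-fold antibiotic dilutions, with or without compound at MIC/4. MIC is the lowest concentration with no visible growth after 18 h at 37°C. Gain is antibiotic MIC alone divided by MIC with compound. MICs repeated in at least three independent experiments; up to 5% DMSO.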

Klebsiella aerogenes [3] = experiment: Potentiation of nalidixic acid-induced antibacterial activity against Enterobacter aerogenes Ea289 assessed as ratio of the nalidixic acid alone MIC to nalidixic acid MIC in presence of MIC/4 level of compound incubated for 18 hrs
Klebsiella aerogenes [4] = experiment: Induction of outer cell membrane permeabilization in Enterobacter aerogenes Ea289 assessed as induction of nitrocefin hydrolysis at 100 uM incubated for 15 mins; type: organism-based
How it was run: (§2)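 Cells at OD600 0.25 in phosphate buffer (20 mM K2HPO4, 1 mM MgCl2, pH 7.0) with 5 μM CCCP, mixed with nitrocefin 50 μg/mL, then compound at 100 μM. Periplasmic β-lactamase hydrolysis followed by absorbance at 490 nm every 30 s at 37°C.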

Klebsiella aerogenes [5] = experiment: Induction of cell transmembrane potential disruption in Enterobacter aerogenes Ea289 assessed as membrane potential by measuring fluorescence level at 100 uM by [DiSC3(5)] based assay (reference value: 0.2%)
Salmonella typhimurium [6] = experiment: Potentiation of chloramphenicol-induced antibacterial activity against Salmonella enterica subsp. enterica serovar Typhimurium BN10055 assessed as ratio of the chloramphenicol alone MIC to […] in presence of MIC/4 level of compound incubated for 18 hrs; type: functional; how it was run: as §1
Klebsiella aerogenes [7] = experiment: Inhibition of AcrAB-TolC in Enterobacter aerogenes Ea289 assessed as retention of 1,2'diNA dye within bacterial membranes at 100 uM relative to control; set-up: scale not given: the % may be the effect or the level left
How it was run: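 Stationary-phase cells at OD600 0.25 in potassium phosphate buffer pH 7.0 with CCCP 5 µM, loaded overnight with 1,2'-diNA 32 µM at 37°C, washed, compound added at 100 µM. Glucose 50 mM added at 300 s to energize efflux. Fluorescence (ex 370/em 420 nm) read every 30 s at 37°C; PAβN 100 µM as reference.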

[8] = Toxicity index, ratio of IC50 for toxicity in CHO cells to concentration of test compound causing at least 8 times decrease of MIC of almost 3 antibiotics (chloramphenicol/nalidixic acid/doxycycline/erythromycin ) against Enterobacter aerogenes Ea289; type: cell-based; details: hamster, pooled result: one value given for 2 cell lines, strains, targets or settings
Salmonella typhimurium [9] = experiment: Potentiation of doxycycline-induced antibacterial activity against Salmonella enterica subsp. enterica serovar Typhimurium BN10055 assessed as ratio of the doxycycline alone MIC to doxycycline MIC in presence of MIC/4 level of compound incubated for 18 hrs; type: functional; how it was run: as §1
[10] = Toxicity in BALB/cByJ mouse assessed as effect on mouse survival at 50 uM, ip measured after 48 hrs; type: organism-based; details: in vivo
Salmonella typhimurium [11] = experiment: Potentiation of nalidixic acid-induced antibacterial activity against Salmonella enterica subsp. enterica serovar Typhimurium BN10055 assessed as ratio of the nalidixic acid alone MIC to […] in presence of MIC/4 level of compound incubated for 18 hrs; type: functional; how it was run: as §1
Klebsiella aerogenes [12] = experiment: Potentiation of doxycycline-induced antibacterial activity against Enterobacter aerogenes Ea289 assessed as ratio of the doxycycline alone MIC to doxycycline MIC in presence of MIC/4 level of compound incubated for 18 hrs; type: functional; how it was run: as §1
Salmonella typhimurium [13] = experiment: Potentiation of erythromycin-induced antibacterial activity against Salmonella enterica subsp. enterica serovar Typhimurium BN10055 assessed as ratio of the erythromycin alone MIC to erythromycin MIC in presence of MIC/4 level of compound incubated for 18 hrs; type: functional; how it was run: as §1
Klebsiella aerogenes [14] = experiment: Induction of outer cell membrane permeabilization in Enterobacter aerogenes Ea289 assessed as induction of nitrocefin hydrolysis at 100 uM measured during initial 200 secs; type: organism-based; how it was run: as §2
Salmonella typhimurium [15] = experiment: Potentiation of doxycycline-induced antibacterial activity against Salmonella typhimurium assessed as mouse survival rate at 0.5 mg/kg, ip co-treated with 64 mg/kg for doxycycline (reference value: 0%); type: functional, Salmonella enterica subsp. enterica serovar Typhimurium
How it was run: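 Female BALB/cByJ mice, 5-6 weeks, anaesthetized with sevoflurane, infected ip with 200 µL of S. Typhimurium at 10² CFU/mL. Daily dosing with saline, doxycycline 64 mg/kg alone, or doxycycline 64 mg/kg plus 0.5 mg/kg compound. Mice weighed daily; sacrificed at day 1 (n=3), 3 (n=3) or 7 (n=6).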

Klebsiella aerogenes [16] = experiment: Induction of outer cell membrane permeabilization in Enterobacter aerogenes Ea289 assessed as induction of H33342 dye penetration at 100 uM; type: organism-based
Klebsiella aerogenes [17] = experiment: Potentiation of erythromycin-induced antibacterial activity against Enterobacter aerogenes Ea289 assessed as ratio of the erythromycin alone MIC to erythromycin MIC in presence of MIC/4 level of compound incubated for 18 hrs
[18] = Toxicity in BALB/cByJ mouse assessed as induction of toxic signs at 50 uM, ip measured after 48 hrs; type: organism-based; details: in vivo
Klebsiella aerogenes [19] = experiment: Potentiation of chloramphenicol-induced antibacterial activity against Enterobacter aerogenes Ea289 assessed as efficiency index by measuring sum of gain factor for each test compound reported for chloramphenicol/nalidixic acid/doxycycline/erythromycin and divided by concentration of test compound; type: functional; details: pooled result: one value given for 2 cell lines, strains, targets or settings
How it was run: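 Gain factors (antibiotic MIC alone / MIC with compound at MIC/4; broth dilution, 18 h, 37°C) for erythromycin, doxycycline, nalidixic acid and chloramphenicol are summed, then divided by the compound concentration used in the assay.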

Klebsiella aerogenes [20] = experiment: Antibacterial activity against Enterobacter aerogenes Ea289 assessed as inhibition of bacterial growth incubated for 18 hrs; type: organism-based
How it was run: (§3)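 Broth microdilution per CA-SFM in MH broth; inoculum 10⁵ CFU in 200 µL with two-fold serial dilutions; compounds dissolved in DMSO, up to 5% DMSO on bacteria. MIC = lowest concentration with no visible growth after 18 h at 37°C. Repeated at least three times independently.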

Salmonella typhimurium [21] = experiment: Antibacterial activity against Salmonella enterica subsp. enterica serovar Typhimurium BN10055 assessed as inhibition of bacterial growth incubated for 18 hrs; type: organism-based; how it was run: as §3
Klebsiella aerogenes [22] = experiment: Antibacterial activity against Enterobacter aerogenes Ea289 containing deltaacrB mutant assessed as inhibition of bacterial growth incubated for 18 hrs; type: organism-based; how it was run: as §3
Salmonella typhimurium [23] = experiment: Antibacterial activity against Salmonella enterica subsp. enterica serovar Typhimurium BN10055 containing deltaacrB mutant assessed as inhibition of bacterial growth incubated for 18 hrs; type: organism-based; how it was run: as §3

SMILES: CC(C)=CCCC(C)=CCNCCCN(CCCN)CCCN
- IC50 at 24 h [1]: 127 µM
- Ratio (Klebsiella aerogenes [2]): 8
- Ratio (Klebsiella aerogenes [3]): 8
- Activity (Klebsiella aerogenes [4]): Active
- Activity (Klebsiella aerogenes [5]): 1%
- Ratio (Salmonella typhimurium [6]): 16
- Activity (Klebsiella aerogenes [7]): 68%
- selectivity ratio [8]: 16.2
- Ratio (Salmonella typhimurium [9]): 16
- Activity [10]: Non-Toxic
- Ratio (Salmonella typhimurium [11]): 128
- Ratio (Klebsiella aerogenes [12]): 32
- Ratio (Salmonella typhimurium [13]): 4
- Activity (Klebsiella aerogenes [14]): inactive
- Survival (Salmonella typhimurium [15]): 43%
- Activity (Klebsiella aerogenes [16]): Active
- Ratio (Klebsiella aerogenes [17]): 16
- Activity [18]: Non-Toxic
- Activity_index (Klebsiella aerogenes [19]): 3.65

SMILES: N=C(N)NCCC[C@H](NC(=O)[C@@H](N)Cc1ccccc1)C(=O)Nc1ccc2ccccc2c1 [PABETAN] (H-Phe-Arg-βNA)
- Ratio (Klebsiella aerogenes [2]): 16
- Ratio (Klebsiella aerogenes [3]): 8
- Ratio (Salmonella typhimurium [6]): 8
- Activity (Klebsiella aerogenes [7]): 25%
- Ratio (Salmonella typhimurium [9]): 16
- Ratio (Salmonella typhimurium [11]): 64
- Ratio (Klebsiella aerogenes [12]): 16
- Ratio (Salmonella typhimurium [13]): 8
- Ratio (Klebsiella aerogenes [17]): 8

SMILES: CC(C)=CCCC(C)=CCNCCNCCNCCNCCNCCN
- IC50 at 24 h [1]: > 150 µM
- Ratio (Klebsiella aerogenes [2]): 8
- Ratio (Klebsiella aerogenes [3]): 4
- MIC (Klebsiella aerogenes [20]): > 500 µM
- Ratio (Salmonella typhimurium [6]): 8
- selectivity ratio [8]: 0.06
- Ratio (Salmonella typhimurium [9]): 4
- Ratio (Salmonella typhimurium [11]): 16
- Ratio (Klebsiella aerogenes [12]): 2
- MIC (Salmonella typhimurium [21]): > 500 µM
- Ratio (Klebsiella aerogenes [17]): 1
- Activity_index (Klebsiella aerogenes [19]): 0

SMILES: CC(C)=CCC/C(C)=C\CCC(C)=CCNCCCCCCCCCCCCN
- IC50 at 24 h [1]: 25.3 µM
- Ratio (Klebsiella aerogenes [2]): 2
- Ratio (Klebsiella aerogenes [3]): 1
- Ratio (Salmonella typhimurium [6]): 4
- Ratio (Salmonella typhimurium [9]): 8
- Ratio (Salmonella typhimurium [11]): 8
- Ratio (Klebsiella aerogenes [12]): 2
- Ratio (Salmonella typhimurium [13]): 2
- MIC (Klebsiella aerogenes [22]): 7.8 µM (≈ 3.16 µg/mL)
- Ratio (Klebsiella aerogenes [17]): 1
- MIC (Salmonella typhimurium [23]): 3.9 µM (≈ 1.58 µg/mL)

SMILES: CC(C)=CCCC(C)=CCNCCNCCNCCN
- IC50 at 24 h [1]: > 150 µM
- Ratio (Klebsiella aerogenes [2]): 8
- Ratio (Klebsiella aerogenes [3]): 2
- MIC (Klebsiella aerogenes [20]): > 500 µM
- Ratio (Salmonella typhimurium [6]): 4
- selectivity ratio [8]: 0.06
- Ratio (Salmonella typhimurium [11]): 16
- MIC (Salmonella typhimurium [21]): > 500 µM
- Activity_index (Klebsiella aerogenes [19]): 0

SMILES: CC[C@H](C)CCCCC(=O)N[C@@H](CCN)C(=O)N[C@H](C(=O)N[C@@H](CCN)C(=O)N[C@H]1CCNC(=O)[C@H]([C@@H](C)O)NC(=O)[C@H](CCN)NC(=O)[C@H](CCN)NC(=O)[C@H](CC(C)C)NC(=O)[C@@H](Cc2ccccc2)NC(=O)[C@H](CCN)NC1=O)[C@@H](C)O (X1-[Dab]T[Dab][Dab][Dab][dF]L[Dab][Dab]T; lactam 4-C)
- Activity (Klebsiella aerogenes [5]): 14%

SMILES: CC(C)=CCC/C(C)=C\CCC(C)=CCNCCNCCNCCNCCNCCN
- IC50 at 24 h [1]: 41.7 µM
- Ratio (Klebsiella aerogenes [2]): 4
- Ratio (Klebsiella aerogenes [3]): 8
- Ratio (Salmonella typhimurium [6]): 8
- selectivity ratio [8]: 10.7
- Ratio (Salmonella typhimurium [9]): 16
- Ratio (Salmonella typhimurium [11]): 32
- Ratio (Klebsiella aerogenes [12]): 16
- Ratio (Salmonella typhimurium [13]): 2
- MIC (Klebsiella aerogenes [22]): 7.8 µM (≈ 3.41 µg/mL)
- Ratio (Klebsiella aerogenes [17]): 4
- Activity_index (Klebsiella aerogenes [19]): 2.88

SMILES: CC(C)=CCCC(C)=CCNCCCNCCCCNCCCN
- IC50 at 24 h [1]: > 150 µM
- Ratio (Klebsiella aerogenes [2]): 8
- Ratio (Klebsiella aerogenes [3]): 16
- Ratio (Salmonella typhimurium [6]): 16
- selectivity ratio [8]: 4.8
- Ratio (Salmonella typhimurium [9]): 16
- Ratio (Salmonella typhimurium [11]): 64
- Ratio (Klebsiella aerogenes [12]): 16
- Ratio (Salmonella typhimurium [13]): 2
- Ratio (Klebsiella aerogenes [17]): 4
- Activity_index (Klebsiella aerogenes [19]): 0.57

SMILES: CC(C)=CCC/C(C)=C\CCC(C)=CCNCCNCCNCCNCCN
- IC50 at 24 h [1]: 43.5 µM
- Ratio (Klebsiella aerogenes [2]): 8
- Ratio (Klebsiella aerogenes [3]): 16
- Ratio (Salmonella typhimurium [6]): 8
- selectivity ratio [8]: 5.37
- Ratio (Salmonella typhimurium [9]): 4
- Ratio (Salmonella typhimurium [11]): 16
- Ratio (Klebsiella aerogenes [12]): 32
- Ratio (Salmonella typhimurium [13]): 1
- Ratio (Klebsiella aerogenes [17]): 8
- Activity_index (Klebsiella aerogenes [19]): 1.49

SMILES: CC(C)=CCC/C(C)=C\CCC(C)=CCNCCCN(CCCN)CCCN
- IC50 at 24 h [1]: > 150 µM
- Ratio (Klebsiella aerogenes [2]): 32
- Ratio (Klebsiella aerogenes [3]): 16
- Ratio (Salmonella typhimurium [6]): 16
- selectivity ratio [8]: 19.2
- Ratio (Salmonella typhimurium [9]): 8
- Ratio (Salmonella typhimurium [11]): 128
- Ratio (Klebsiella aerogenes [12]): 16
- Ratio (Salmonella typhimurium [13]): 1
- Ratio (Klebsiella aerogenes [17]): 4
- Activity_index (Klebsiella aerogenes [19]): 3.54
